What was measured:
hyaluronidase = molecular target: T1, hyaluronidase (Bos taurus, UniProt Q2YDK3); test: Hyaluronidase enzyme inhibitory assay; format: biochemical; settings: concentration range 25–250 µg/mL
T1 sequence (Q2YDK3 36-553): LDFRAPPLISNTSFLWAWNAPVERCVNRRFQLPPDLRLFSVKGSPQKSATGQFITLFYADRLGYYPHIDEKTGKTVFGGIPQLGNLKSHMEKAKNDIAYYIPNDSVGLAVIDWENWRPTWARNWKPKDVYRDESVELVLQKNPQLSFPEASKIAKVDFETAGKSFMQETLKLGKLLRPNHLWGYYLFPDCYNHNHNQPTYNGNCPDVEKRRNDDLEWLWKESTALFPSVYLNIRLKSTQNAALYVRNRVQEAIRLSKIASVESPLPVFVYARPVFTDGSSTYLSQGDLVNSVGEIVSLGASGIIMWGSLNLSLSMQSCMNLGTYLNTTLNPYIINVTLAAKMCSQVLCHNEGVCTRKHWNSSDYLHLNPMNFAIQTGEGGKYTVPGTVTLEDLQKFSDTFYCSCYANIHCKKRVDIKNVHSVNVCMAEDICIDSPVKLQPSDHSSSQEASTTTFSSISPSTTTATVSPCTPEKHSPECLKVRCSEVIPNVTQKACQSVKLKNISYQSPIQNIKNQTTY
Outline: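 The test extract in 10% DMSO is incubated with hyaluronidase 10 min at 37 °C, then with CaCl2 (12.5 mM solution) for 10 min. Sodium hyaluronate is added for 40 min at 37 °C. NaOH (0.9 M) and sodium borate (0.2 M) are added and heated 3 min at 100 °C. PDMAB (67 mM) is added for 10 min at 37 °C, and absorbance is read at 585 nm. Tannic acid is the reference; IC50 comes from dose-response curves, three independent experiments.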

[1] = Ferric reducing antioxidant power; settings: mean ± S.D. of three measurements
Outline: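 FRAP reagent is acetate buffer (300 mM, pH 3.6), TPTZ (10 mM in 40 mM HCl) and FeCl3·6H2O (20 mM) at 10:1:1, prewarmed 10 min at 37 °C. The test extract reacts with the reagent for 30 min at 37 °C, and Fe(II)-TPTZ is read at 593 nm. Values come from a ferrous sulfate calibration curve, as FeSO4 equivalents per g extract. Ascorbic acid is the reference; three independent experiments, mean ± SD.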

[2] = DPPH radical scavenging assay
Outline: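 The test extract (6.25–400 ug/mL) is mixed 1:1 with 0.06 mM DPPH in absolute ethanol and incubated 30 min in the dark. Absorbance is read at 517 nm and corrected with a DPPH-free sample background. BHT is the standard. % inhibition = (Acontrol − Asample)/Acontrol × 100. IC50 comes from dose-response curves; three independent experiments, mean ± SD.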

[3] = molecular target: collagenase from Clostridium histolyticum; test: Collagenase enzyme inhibitory assay; format: biochemical; settings: concentration range 15.63–1000 µg/mL
Outline: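 Clostridium histolyticum collagenase (0.1 mg/mL) is preincubated with the test extract in tricine buffer (50 mM tricine, 10 mM CaCl2, 400 mM NaCl, pH 7.5) for 20 min at 37 °C. FALGPA substrate (1 mM solution) is added, and absorbance is read at 335 nm after 15 min. EGCG is the positive control. IC50 is taken from dose-response curves of % inhibition, with three independent experiments.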

[4] = molecular target: porcine pancreatic elastase (Sus scrofa, UniProt P00772); test: Elastase enzyme inhibitory assay; format: biochemical; settings: concentration range 15.63–1000 µg/mL
Outline: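 Porcine pancreatic elastase and the test extract in Tris-HCl (100 mM, pH 8.0) are incubated 5 min at 37 °C. The reaction is started with succinyl-Ala-Ala-Ala-p-nitroanilide (4.4 mM solution in Tris-HCl), and absorbance is read at 410 nm. EGCG is the positive control and distilled water the negative control. IC50 is taken from dose-response curves of % inhibition, with three independent experiments.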

porcine pancreatic elastase, sequence (P00772 27-266): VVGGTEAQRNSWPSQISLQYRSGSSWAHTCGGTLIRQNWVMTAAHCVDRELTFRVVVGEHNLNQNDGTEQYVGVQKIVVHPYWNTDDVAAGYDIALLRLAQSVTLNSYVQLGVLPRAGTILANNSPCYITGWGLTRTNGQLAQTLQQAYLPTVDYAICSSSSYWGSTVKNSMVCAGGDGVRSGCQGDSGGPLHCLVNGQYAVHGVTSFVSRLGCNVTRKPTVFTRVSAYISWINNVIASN

## tannic acid
hyaluronidase
  Hyaluronidase inhibition IC50: 30.652 ± 0.626 µg/mL

## O=C1O[C@H]([C@@H](O)CO)C(O)=C1O [Ascorbic acid]
[1]
  FRAP: 4794.7 ± 5.507 µM FeSO4/g extract

## Cc1cc(C(C)(C)C)c(O)c(C(C)(C)C)c1 [BHT, butylated hydroxytoluene]
[2]; mean ± S.D. of three measurements
  DPPH (IC50): 20.721 ± 0.138 µg/mL
[2]; unit as printed in the results text
  DPPH radical scavenging IC50: 20.72 ± 0.138 µg/mL

## O=C(O[C@@H]1Cc2c(O)cc(O)cc2O[C@@H]1c1cc(O)c(O)c(O)c1)c1cc(O)c(O)c(O)c1 [EGCG, epigallocatechin gallate]
[3]
  Collagenase inhibition IC50: 33.662 ± 0.302 µg/mL
[4]
  Elastase inhibition IC50: 33.334 ± 0.299 µg/mL
